Test [1] is described as follows: thallium flux activation in parental CHO cells, counter-screen for KCNQ1 potentiator project (AID 493006;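 active means duplicate-averaged activation above buffer control mean plus 5 SD of those controls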;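 on activation: fluorescence ratio of max minus min over baseline after K+ and Tl+ depolarization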). To be noted: parental CHO-K1 cells, FluxOR thallium flux, at 10 µM; hits give high values. Put shortly: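 Material: parental CHO-K1 cells, FluxOR dye-loaded; Also added: Potassium/thallium depolarization pulse; Schedule: overnight 37 °C plating, 90 min dye, 20 min dark compound; Signal: kinetic FluxOR fluorescence, 10 s baseline, 110 s after stimulus.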

In test [2] the target is Potassium voltage-gated channel subfamily KQT member 1 (Homo sapiens) (UniProt P51787). The test can be described thus: KCNQ1 potassium channel potentiators, confirmation, FluxOR thallium flux, CHO cells, duplicates (AID 493007).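 On outcome: cells depolarized by a potassium plus thallium sulfate stimulus after compound.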 Particulars: KCNQ1 cell line, FluxOR thallium flux fluorescence, at 10 µM; hits give high values, % of reference activator effect, buffer zero. Put shortly:
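System: KCNQ1-expressing CHO cell line; technique: kinetic thallium influx fluorescence with FluxOR dye, 10 s baseline, 110 s post-stimulus; timing: dye 90 min then compound 20 min, both at room temperature; controls: buffer-only wells as 0% and R-L3 activator as 100%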

Test [3] deals with Potassium voltage-gated channel subfamily KQT member 2 (Rattus norvegicus) (UniProt O88943). The experiment in a line: rat KCNQ2 channel potentiation, selectivity assay for KCNQ1 potentiator project, KCNQ2-CHO-K1 cells (AID 493009;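 active means mean duplicate potentiation above the buffer control mean plus 5 SD of buffer wells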;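 further: assay conditions were tuned for KCNQ1 rather than KCNQ2 modulators; signal is max minus min fluorescence divided by baseline after thallium stimulus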). Particulars: FluxOR thallium flux fluorescence, at 10 µM; hits give high values, scaled: buffer 0, activator control 100.
Potassium voltage-gated channel subfamily KQT member 2 (Rattus norvegicus), sequence (O88943 whole entry, looked up): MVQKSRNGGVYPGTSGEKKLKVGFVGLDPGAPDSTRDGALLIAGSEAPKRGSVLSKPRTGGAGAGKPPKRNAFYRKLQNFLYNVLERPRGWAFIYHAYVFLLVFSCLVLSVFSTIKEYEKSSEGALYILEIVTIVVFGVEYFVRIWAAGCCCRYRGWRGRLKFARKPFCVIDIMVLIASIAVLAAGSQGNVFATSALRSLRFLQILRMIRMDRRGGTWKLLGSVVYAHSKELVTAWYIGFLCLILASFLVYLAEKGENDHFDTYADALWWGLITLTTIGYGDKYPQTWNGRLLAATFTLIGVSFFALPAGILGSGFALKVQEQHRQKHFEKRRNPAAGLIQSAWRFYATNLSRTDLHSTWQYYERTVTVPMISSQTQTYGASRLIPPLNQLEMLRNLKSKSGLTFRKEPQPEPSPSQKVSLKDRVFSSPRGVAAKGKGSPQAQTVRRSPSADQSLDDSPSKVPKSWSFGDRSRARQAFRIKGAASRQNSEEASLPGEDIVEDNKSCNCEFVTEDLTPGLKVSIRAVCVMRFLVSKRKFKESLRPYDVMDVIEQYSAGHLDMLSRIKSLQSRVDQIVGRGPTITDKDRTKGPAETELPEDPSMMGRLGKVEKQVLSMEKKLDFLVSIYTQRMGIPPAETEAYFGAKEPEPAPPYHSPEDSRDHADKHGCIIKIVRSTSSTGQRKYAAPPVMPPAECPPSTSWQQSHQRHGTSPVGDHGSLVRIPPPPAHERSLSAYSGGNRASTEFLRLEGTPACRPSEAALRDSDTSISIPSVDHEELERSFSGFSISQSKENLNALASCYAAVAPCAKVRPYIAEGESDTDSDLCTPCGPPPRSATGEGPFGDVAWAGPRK
Test [4] deals with Potassium voltage-gated channel subfamily KQT member 1 (Homo sapiens) (UniProt P51787). The experiment in a line: KCNQ1 channel current potentiators, confirmation, orthogonal assay for KCNQ1 potentiator project, IonWorks patch clamp, KCNQ1-CHO cells (AID 493184;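 active means current rise at least 3 SD above the untreated control mean in each of two repeat wells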). To be noted: automated patch clamp current, at 10 µM; hits give high values. The method, boiled down:
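Test system: KCNQ1-expressing CHO cells. Medium: pH 7.4 external bath. Probe or stimulus: voltage step from -90 mV holding to +40 mV, 2,000 ms. Compound: 10 µM final, single point. Detection: automated perforated-patch electrophysiology. Read-out: percent current increase versus pre-compound level. Repeats: two replicates.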

The source made the active and inactive calls.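 How the source made its calls, unless noted: active means potentiation averaged over duplicate wells exceeding buffer-only control mean by more than 3 SD; inactive means the rest.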

Potassium voltage-gated channel subfamily KQT member 1 (Homo sapiens), sequence (P51787 whole entry, looked up): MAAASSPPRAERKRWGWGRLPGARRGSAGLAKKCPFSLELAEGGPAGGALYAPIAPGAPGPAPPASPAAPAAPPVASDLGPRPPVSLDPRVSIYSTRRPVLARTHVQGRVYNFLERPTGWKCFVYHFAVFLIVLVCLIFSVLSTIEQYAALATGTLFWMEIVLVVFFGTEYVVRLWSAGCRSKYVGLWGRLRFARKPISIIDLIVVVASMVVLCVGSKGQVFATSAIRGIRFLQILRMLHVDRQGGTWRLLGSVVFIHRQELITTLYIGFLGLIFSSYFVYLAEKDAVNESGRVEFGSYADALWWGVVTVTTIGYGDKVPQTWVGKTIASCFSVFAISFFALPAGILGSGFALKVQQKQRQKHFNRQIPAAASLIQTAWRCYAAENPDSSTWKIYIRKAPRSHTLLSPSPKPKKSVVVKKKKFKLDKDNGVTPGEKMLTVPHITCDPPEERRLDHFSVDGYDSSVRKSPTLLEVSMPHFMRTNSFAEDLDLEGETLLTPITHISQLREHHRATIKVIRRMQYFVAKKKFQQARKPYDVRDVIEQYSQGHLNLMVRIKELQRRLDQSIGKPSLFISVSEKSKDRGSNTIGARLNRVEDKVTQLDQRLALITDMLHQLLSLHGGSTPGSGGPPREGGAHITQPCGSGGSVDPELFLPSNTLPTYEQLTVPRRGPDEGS

As to `Cc1cccc(C(=O)NC(=S)N2CCc3ccccc3C2)c1`, the activation in test [1] was 197% (active). The potentiation is 99% (active) in test [2] and 256% (active) in test [3]. In addition, the outcome in test [4] was inactive.
As for `O=C(Nc1ccccc1)C1=C(c2ccccc2)S(=O)(=O)CCS1(=O)=O`, the result in test [1], in test [2], in test [3] and in test [4] was inactive.
As for `COc1cnc(-c2ccccn2)nc1Oc1ccccc1Cl`, the result in test [1], in test [2], in test [3] and in test [4] was inactive.
For `CCc1nnc(NC(=O)CN2C(=O)c3ccccc3C2=O)s1`, the outcome in test [1], in test [2], in test [3] and in test [4] was inactive.
For `COc1ccc(OC)c(NC(=O)C(=O)NNC(=O)C23CC4CC(CC(C4)C2)C3)c1`, the activation in test [1] is 404% (active). The potentiation was 244% (active) in test [2] and 463% (active) in test [3]. Moreover, the result in test [4] was inactive.
Take `Nc1cc(=O)[nH]c(SCC(=O)N2CCN(S(=O)(=O)c3ccc4ccccc4c3)CC2)n1`: the result in test [1], in test [2], in test [3] and in test [4] was inactive.
Regarding `CC1SCC(=NOCc2c(Cl)cccc2Cl)CS1` (stereo not given), the result in test [1], in test [2], in test [3] and in test [4] was inactive.
For the compound `Cc1[nH]n(C(N)=S)c(=O)c1N=Nc1ccc2ccccc2c1`, the activation in test [1] is 150% (active). Further, the potentiation in test [2] was 238% (active); in test [3], 628% (active). In addition, the result in test [4] was inactive.
`CC(=O)Oc1c(-c2ccc(Br)o2)oc2ccccc2c1=O`: in test [1], the activation is 480% (active). Also, the potentiation in test [2] was 109% (active); in test [3], 482% (active). Moreover, the result in test [4] was inactive.
In the case of `Cn1ccnc1C(OC(=O)c1ccc(Cl)cc1)C(F)(F)F` (stereo not given), the result in test [1], in test [2], in test [3] and in test [4] was inactive.
For the compound `COc1ccc(CCN(C)C(=O)CSc2nnc(-c3ccco3)o2)cc1OC`, the result in test [1], in test [2], in test [3] and in test [4] was inactive.
On to `O=C(CN1CCN(Cc2ccc(F)cc2Cl)C1=O)NCCc1ccccc1`, for which the result in test [1], in test [2], in test [3] and in test [4] was inactive.
With `CC(C)n1c(=S)[nH]c2scc(-c3cccs3)c2c1=O`, the activation in test [1] was 491% (active). For the same compound, the results for the potentiation in test [2] and in test [3] were 200% (active) and 465% (active), respectively. Further, the result in test [4] was inactive.
On the same counts, the results for `O=C(N/N=C/c1ccccn1)c1sc2ccccc2c1Cl` are 156% (active), 41% (active), 207% (active) and “inactive”.
With `O=C(NCc1ccccc1)c1onc(CSc2ccc(F)cc2)c1C(=O)NCCCN1CCOCC1`, the result in test [1], in test [2], in test [3] and in test [4] was inactive.
In the case of `CC1(C)CC(=O)C2=C(C1)N(c1cccc(Cl)c1)C(=O)NC2(C(F)(F)F)C(F)(F)F`, the result in test [1], in test [3] and in test [4] was inactive. Moreover, in test [2], the potentiation is 19.5% (active).
In the case of `COc1ccc(-n2nnnc2-c2ccccc2)cc1`, the result in test [1], in test [2], in test [3] and in test [4] was inactive.
As to `O=C(NC(=S)Nc1ccccn1)c1cc(-c2ccccc2)nc2ccccc12`, the outcome in test [1], in test [3] and in test [4] was inactive. The potentiation in test [2] is 18% (active).
Regarding `Cc1ccc2nc(NC(=S)NC(=O)c3cccs3)sc2c1`, the activation in test [1] is 168% (active). For the same compound, the potentiation in test [2] was 66% (active); in test [3] it was 158% (active). Besides, the result in test [4] was inactive.
`COc1ccccc1/C=C1\N=C(C(C)(C)C)OC1=O`: the outcome in test [1], in test [2], in test [3] and in test [4] was inactive.
Take `O=C(COC(=O)C12CC3CC(CC(C3)C1)C2)NCCCc1ccccc1`: the outcome in test [1], in test [2], in test [3] and in test [4] was inactive.
As to `Cc1ccc(/C=C/C(=O)C2C(=O)c3ccccc3C2=O)cc1`, in test [1], the activation was 227% (active). Besides, the figures for the potentiation in test [2] and in test [3] were 58.5% (active) and 206% (active), respectively. In addition, the outcome in test [4] was inactive.
On the same counts, the results for `COc1ccc(/C=C2\SC(=O)NC2=S)cc1OC` are 154% (active), 34% (active), 191% (active) and “inactive”.
With `COC(=O)c1ccc(N2CCN(S(=O)(=O)c3ccc(Br)cc3)CC2)c([N+](=O)[O-])c1`, the outcome in test [1], in test [2], in test [3] and in test [4] was inactive.
In the case of `COC(=O)CCCC[C@@H]1SC[C@@H](NC(=O)OC)[C@@H]1NC(=O)OC`, the outcome in test [1], in test [2], in test [3] and in test [4] was inactive.
As for `COc1cccc(NC(=O)NCC2CCN(Cc3ccc(F)cc3)CC2)c1`, the result in test [1], in test [2], in test [3] and in test [4] was inactive.
Take `CC1CCCN(c2ccc(C(=O)NCc3ccccc3)cn2)C1` (stereo not given): the activation in test [1] is 155% (active). For the same compound, the potentiation in test [2] was 26% (active); in test [3], 152% (active). Besides, the outcome in test [4] was inactive.
On the same counts, the results for `CCOC(=O)C1=NN(C(=O)c2ccccc2)C(O)(c2ccc(C)cc2)C1` (stereo not given) are 141% (active), 49.5% (active), 216% (active) and “inactive”.
`COCCNC(=O)C1CCN(S(=O)(=O)N2CCC3(CC2)OCCO3)CC1`: the result in test [1], in test [2], in test [3] and in test [4] was inactive.
In the case of `NC(N)=N/N=C/c1ccccc1OC(F)F`, the outcome in test [1], in test [2], in test [3] and in test [4] was inactive.

The values above are taken from PubChem BioAssay.
